Test results: ChEMBL document CHEMBL4414552, “Homotrimerization Approach in the Design of Thrombospondin-1 Mimetic Peptides with Improved Potency in Triggering Regulated Cell Death of Cancer Cells” (J Med Chem, 2019)
Active and inactive are the calls of the source. No cut-off for these calls is given here. Square brackets hold non-standard residues; d marks the D form. Peptide text beside a SMILES is read from it. NMeR = CN[C@@H](CCCNC(=N)N)C(=O)O; Nle = CCCC[C@H](N)C(=O)O

Columns and labels:
[1] = molecular target: T1, Leukocyte surface antigen CD47 (Homo sapiens, UniProt Q08722); experiment: Binding affinity to CD47 in biotinylated human MEC1 cell membranes by biolayer interferometry
T1 sequence (Q08722 whole entry): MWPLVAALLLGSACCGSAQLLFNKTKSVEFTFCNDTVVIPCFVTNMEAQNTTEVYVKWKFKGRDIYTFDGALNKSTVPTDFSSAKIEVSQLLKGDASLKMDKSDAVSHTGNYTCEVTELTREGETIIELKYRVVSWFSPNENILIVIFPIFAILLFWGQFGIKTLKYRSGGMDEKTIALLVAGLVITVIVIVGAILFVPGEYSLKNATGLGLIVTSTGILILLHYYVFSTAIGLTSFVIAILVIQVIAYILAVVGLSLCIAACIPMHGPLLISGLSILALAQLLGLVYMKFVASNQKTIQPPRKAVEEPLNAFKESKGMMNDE
Outline: (§1)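 Biotinylated membrane preparations from MEC-1 cells were loaded onto SuperStreptavidin biosensors. Binding was measured by bilayer interferometry (Octet RED96) in PBS with 0.2% BSA and 1% DMSO at 30 °C. Affinities are given as apparent Kd estimates.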

[2] = tested on: MEC1; experiment: Cytotoxicity against human MEC1 cells assessed as induction of cell death at 200 uM after 6 hrs by annexin V/propidium iodide staining based flow cytometric analysis relative to control; format: functional
[3] = Solubility of the compound in PBS with 0.05% Tween 20 and 1% DMSO; format: physicochemical; conditions: buffer
[4] = Aggregation property of the compound in water; format: physicochemical; conditions: buffer
[5] = tested on: Serum; experiment: Aggregation property of the compound in human serum; format: ADME, cell-free
[6] = tested on: MEC1; experiment: Cytotoxicity against human MEC1 cells assessed as induction of cell death after 2 hrs by annexin V/propidium iodide staining based flow cytometric analysis; format: functional; conditions: MEC1, 2 h, read-out: LC50 (the source's name)
Outline: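 MEC-1 CLL cells (TP53-dysfunctional) maintained in Advanced RPMI 1640 with 10% fetal calf serum, 2 mM L-glutamine and penicillin–streptomycin. Peptide treatment for 2 h in complete medium. Ann-V-APC (0.1 μg/mL) and PI (0.5 μg/mL) staining, read by flow cytometry. Cell death taken as the sum of AnnV+/PI- and AnnV+/PI+ events. Mean ± SD of at least three independent experiments.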

[7] = Aggregation property of the compound in phosphate buffer; format: physicochemical
[8] = molecular target: T1, Leukocyte surface antigen CD47; experiment: Agonist activity at CD47 in human MEC1 cells assessed as activation of PLCgamma1-induced calcium-mediated caspase-independent cell death at 200 uM after 2 hrs by microscopic method; format: cell-based
Outline: (§2)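 MEC-1 CLL cells kept in Advanced RPMI 1640 with 10% FCS, 2 mM L-glutamine and penicillin–streptomycin. Cells were treated with peptide in complete medium for 2 h, then examined by light microscopy at 20X for morphology and cell aggregation.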

[9] = tested on: MEC1; experiment: Induction of cell aggregation in human MEC1 at 200 uM after 2 hrs by microcopic method; format: functional, cell-based; outline: as §2
[10] = tested on: MEC1; experiment: Induction of cell death in human MEC1 cells at 50 uM in presence of extracellular calcium chelator BAPTA administered 30 mins post BAPTA treatment in serum-free medium by Annexin V-APC/propidium iodide staining based flow cytometric analysis; format: functional
[11] = tested on: MEC1; experiment: Induction of cell death in human MEC1 cells at 50 uM in presence of PLCgamma1 inhibitor U73122 administered 1 hr post U73122 treatment in serum-free medium by annexin V-APC/propidium iodide staining based flow cytometric analysis; format: functional
Outline: (§3)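 Peptide was then added at 5 or 50 μM in serum-free medium for 2 h. Cell death was read by Ann-V/PI flow cytometry and normalized to each peptide's control to give an index. Mean ± SD of at least two experiments.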

[12] = tested on: MEC1; experiment: Induction of cell death in human MEC1 cells at 50 uM in presence of IP3R inhibitor 2-APB administered 1 hr post 2-APB treatment in serum-free medium by annexin V-APC/propidium iodide staining based flow cytometric analysis; format: functional; outline: as §3
[13] = tested on: MEC1; experiment: Induction of cell death in human MEC1 cells at 50 uM in presence of ryanodine inhibitor dantrolene administered 1 hr post dantrolene treatment in serum-free medium by annexin V-APC/propidium iodide staining based flow cytometric analysis; format: functional; outline: as §3
[14] = tested on: A549; experiment: Cytotoxicity against human A549 cells assessed as induction of cell death after 6 hrs by annexin V-APC/propidium iodide staining based flow cytometric analysis; format: functional; conditions: A549, 6 h, read-out: LC50 (the source's name)
Outline: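 A549 cells kept in Advanced RPMI 1640 with 10% fetal calf serum, 2 mM L-glutamine and penicillin–streptomycin. Peptides at the indicated concentrations in this complete medium for 6 h. Cells stained with Ann-V-APC (0.1 μg/mL) and PI (0.5 μg/mL), then read by flow cytometry. Values are means ± SD of two independent experiments.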

[15] = tested on: A549; experiment: Induction of cell death in human A549 cells at 100 uM in presence of PLCgamma1 inhibitor U73122 administered 1 hr post U73122 treatment in serum-free medium by annexin V-APC/propidium iodide staining based flow cytometric analysis; format: functional
Outline: (§4)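 Peptide was then added at 10 or 100 μM in serum-free medium for 6 h. Cell death was read by Ann-V/PI flow cytometry and trypan blue counting. A cell death index was obtained by normalizing to each peptide's control. Mean ± SD of two experiments.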

[16] = tested on: A549; experiment: Induction of cell death in human A549 cells at 100 uM in presence of IP3R inhibitor 2-APB administered 1 hr post 2-APB treatment in serum-free medium by annexin V-APC/propidium iodide staining based flow cytometric analysis; format: functional; outline: as §4
[17] = tested on: A549; experiment: Induction of cell death in human A549 cells at 100 uM in presence of extracellular calcium chelator BAPTA administered 30 mins post BAPTA treatment in serum-free medium by annexin V-APC/propidium iodide staining based flow cytometric analysis; format: functional
[18] = tested on: A549; experiment: Induction of cell death in human A549 cells at 100 uM in presence of ryanodine inhibitor dantrolene administered 1 hr post dantrolene treatment in serum-free medium by annexin V-APC/propidium iodide staining based flow cytometric analysis; format: functional; outline: as §4
[19] = tested on: A549; experiment: Induction of cell death in human A549 cells at 100 uM in presence of ryanodine inhibitor dantrolene/PLCgamma1 inhibitor U73122/IP3R inhibitor 2-APB by annexin V-APC/propidium iodide staining based flow cytometric analysis; format: functional; outline: as §4
[20] = tested on: A549; experiment: Induction of cell death in human A549 cells at 100 uM administered 30 mins post Q-VD-OPh treatment in serum-free medium by propidium iodide staining based flow cytometric analysis; format: functional
[21] = tested on: A549; experiment: Induction of cell death in human A549 cells assessed as reduction in cell index at 200 uM measured every minute for first 2 hrs followed by every hour for 24 hrs by RTCA analysis; format: functional, cell-based
[22] = tested on: A549; experiment: Disruption of membrane integrity in human A549 cells assessed as increase in adenylate kinase release at 200 uM by ToxiLight bioassay; format: functional, cell-based
[23] = Aggregation property of the compound in pure water; format: physicochemical; conditions: buffer
[24] = tested on: MEC1; experiment: Induction of cell death in human MEC1 cells at 50 uM in presence of caspase inhibitor Q-VD-OPH administered 30 mins post Q-VD-OPH treatment in serum-free medium by Annexin V-APC/propidium iodide staining based flow cytometric analysis; format: functional
[25] = tested on: MEC1; experiment: Induction of cell death in human MEC1 cells at 50 uM in presence of ryanodine inhibitor dantrolene/PLCgamma1 inhibitor U73122/IP3R inhibitor 2-APB by annexin V-APC/propidium iodide staining based flow cytometric analysis; format: functional; outline: as §3
[26] = molecular target: T1, Leukocyte surface antigen CD47; experiment: Binding affinity to CD47 in biotinylated human MEC1 cell membranes at 300 uM by biolayer interferometry; outline: as §1
[27] = tested on: MEC1; experiment: Cytotoxicity against human MEC1 cells assessed as induction of cell death at 300 uM after 6 hrs by annexin V/propidium iodide staining based flow cytometric analysis relative to control; format: functional

CC(C)[C@H](NC(=O)[C@H](Cc1ccc(O)cc1)NC(=O)[C@H](Cc1ccccc1)NC(=O)[C@H](CCCNC(=N)N)N(C)C(=O)[C@H](N)CCCCN)C(=O)N[C@H](C(=O)N[C@@H](Cc1ccc(O)cc1)C(=O)N[C@@H](Cc1c[nH]c2ccccc12)C(=O)N[C@@H](CCCCN)C(=O)N[C@H](CCCCN)C(=O)O)C(C)C
Kd [1]: 13 µM
Activity [2]: 19%

CCCC[C@H](NC(=O)[C@@H](NC(=O)[C@@H](NC(=O)[C@H](Cc1ccc(O)cc1)NC(=O)[C@H](Cc1ccccc1)NC(=O)[C@H](CCCNC(=N)N)N(C)C(=O)[C@H](N)CCCCN)C(C)C)C(C)C)C(=O)N[C@@H](Cc1c[nH]c2ccccc12)C(=O)N[C@@H](CCCCN)C(=O)N[C@H](CCCCN)C(=O)O (H-[dK][NMeR]FYVV[Nle]WK[dK]-OH)
solubility [3]: Soluble
Kd [1]: 8.6 µM
Activity [2]: 59%
Activity [4]: Not Active
Activity [5]: Not Active
CC50 [6]: 200 µM
Activity [7]: Not Active
Activity [8]: Active
Activity [9]: inactive
Activity [10]: inactive
Activity [11]: inactive
Activity [12]: inactive
Activity [13]: inactive
CC50 [14]: 200 µM
Activity [15]: inactive
Activity [16]: inactive
Activity [17]: inactive
Activity [18]: inactive
Activity [19]: inactive
Activity [20]: inactive
Activity [21]: Active
Activity [22]: Active
Activity [23]: Not Active
Activity [24]: inactive
Activity [25]: inactive

CSCC[C@H](NC(=O)[C@@H](NC(=O)[C@H](C(C)C)N(C)C(=O)[C@H](Cc1ccc(O)cc1)NC(=O)[C@H](Cc1ccccc1)NC(=O)[C@H](CCCNC(=N)N)NC(=O)[C@H](N)CCCCN)C(C)C)C(=O)N[C@@H](Cc1c[nH]c2ccccc12)C(=O)N[C@@H](CCCCN)C(=O)N[C@H](CCCCN)C(=O)O
Kd [1]: 36 µM
Activity [2]: 11%

CSCC[C@H](NC(=O)[C@@H](NC(=O)[C@@H](NC(=O)[C@H](Cc1ccc(O)cc1)NC(=O)[C@H](Cc1ccccc1)NC(=O)[C@H](CCCNC(=N)N)N(C)C(=O)[C@H](N)CCCCN)C(C)C)C(C)C)C(=O)N[C@@H](Cc1c[nH]c2ccccc12)C(=O)N[C@@H](CCCCN)C(=O)N[C@H](CCCCN)C(=O)O
Kd [1]: 21 µM
Activity [2]: 54%

CSCC[C@H](NC(=O)[C@@H](NC(=O)[C@@H](NC(=O)[C@H](Cc1ccc(O)cc1)NC(=O)[C@H](Cc1ccccc1)NC(=O)[C@H](CCCNC(=N)N)N(C)C(=O)[C@H](N)CCCCN)C(C)C)C(C)C)C(=O)N[C@@H](Cc1c[nH]c2ccccc12)C(=O)N(C)[C@@H](CCCCN)C(=O)N[C@H](CCCCN)C(=O)O
Kd [1]: 38 µM
Activity [2]: 19%

CC(C)C[C@H](NC(=O)[C@@H](NC(=O)[C@@H](NC(=O)[C@H](Cc1ccc(O)cc1)NC(=O)[C@H](Cc1ccccc1)NC(=O)[C@H](CCCNC(=N)N)N(C)C(=O)[C@H](N)CCCCN)C(C)C)C(C)C)C(=O)N[C@@H](Cc1c[nH]c2ccccc12)C(=O)N[C@@H](CCCCN)C(=O)N[C@H](CCCCN)C(=O)O (H-[dK][NMeR]FYVVLWK[dK]-OH)
Kd [1]: 15 µM
Activity [2]: 26%

CSCC[C@@H](C(=O)N[C@@H](Cc1c[nH]c2ccccc12)C(=O)N[C@@H](CCCCN)C(=O)N[C@H](CCCCN)C(=O)O)N(C)C(=O)[C@@H](NC(=O)[C@@H](NC(=O)[C@H](Cc1ccc(O)cc1)NC(=O)[C@H](Cc1ccccc1)NC(=O)[C@H](CCCNC(=N)N)NC(=O)[C@H](N)CCCCN)C(C)C)C(C)C
Activity [2]: 11%

CC[C@H](C)[C@H](NC(=O)[C@@H](NC(=O)[C@@H](NC(=O)[C@H](Cc1ccc(O)cc1)NC(=O)[C@H](Cc1ccccc1)NC(=O)[C@H](CCCNC(=N)N)N(C)C(=O)[C@H](N)CCCCN)C(C)C)C(C)C)C(=O)N[C@@H](Cc1c[nH]c2ccccc12)C(=O)N[C@@H](CCCCN)C(=O)N[C@H](CCCCN)C(=O)O
Kd [1]: 17 µM
Activity [2]: 25%

CC(C)[C@H](NC(=O)[C@H](Cc1ccc(O)cc1)NC(=O)[C@H](Cc1ccccc1)NC(=O)[C@H](CCCNC(=N)N)N(C)C(=O)[C@H](N)CCCCN)C(=O)N[C@H](C(=O)N[C@H](C(=O)N[C@@H](Cc1c[nH]c2ccccc12)C(=O)N[C@@H](CCCCN)C(=O)N[C@H](CCCCN)C(=O)O)C(C)C)C(C)C
Kd [1]: 9.5 µM
Activity [2]: 23%

H-KWVKYRVMFK-OH
Activity [1]: inactive
Activity [2]: inactive
Activity [26]: inactive
Activity [27]: inactive

CCCC[C@H](NC(=O)[C@@H](NC(=O)[C@@H](NC(=O)[C@H](Cc1ccc(O)cc1)NC(=O)[C@H](Cc1ccccc1)NC(=O)[C@H](CCCNC(=N)N)N(C)C(C)=O)C(C)C)C(C)C)C(=O)N[C@@H](Cc1c[nH]c2ccccc12)C(=O)N[C@@H](CCCCN)C(N)=O
Kd [1]: 20 µM
Activity [2]: 51%

CSCC[C@H](NC(=O)[C@@H](NC(=O)[C@@H](NC(=O)[C@H](Cc1ccc(O)cc1)NC(=O)[C@H](Cc1ccccc1)NC(=O)[C@H](CCCNC(=N)N)NC(=O)[C@H](N)CCCCN)C(C)C)C(C)C)C(=O)N[C@@H](Cc1c[nH]c2ccccc12)C(=O)N(C)[C@@H](CCCCN)C(=O)N[C@H](CCCCN)C(=O)O
Kd [1]: 48 µM
Activity [2]: 20%

CSCC[C@H](NC(=O)[C@@H](NC(=O)[C@@H](NC(=O)[C@H](Cc1ccc(O)cc1)NC(=O)[C@H](Cc1ccccc1)NC(=O)[C@H](CCCNC(=N)N)NC(=O)[C@H](N)CCCCN)C(C)C)C(C)C)C(=O)N[C@@H](Cc1c[nH]c2ccccc12)C(=O)N[C@@H](CCCCN)C(=O)N[C@H](CCCCN)C(=O)O
Activity [2]: 67%
CC50 [6]: 200 µM
Activity [8]: Active
Activity [9]: inactive
Activity [10]: inactive
Activity [11]: inactive
Activity [12]: inactive
Activity [13]: inactive
CC50 [14]: 200 µM
Activity [15]: inactive
Activity [16]: inactive
Activity [17]: inactive
Activity [18]: inactive
Activity [19]: inactive
Activity [20]: inactive
Activity [21]: Active
Activity [22]: Active
Activity [24]: inactive
Activity [25]: inactive
